Reference: ChEMBL document CHEMBL1152649, “Synthesis, cytotoxicity and human telomerase inhibition activities of a series of 1,2-heteroannelated anthraquinones and anthra[1,2-d]imidazole-6,11-dione homologues” (2009)
The source made the active and inactive calls. The rule behind the calls is not given here.

What was measured:
[1] = test system: EKVX; experiment: Antiproliferative activity against human EKVX cells assessed as cell growth at 10 uM; type: functional; details: read-out: Activity
Outline: (§1)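 NCI 60 cell line panel, single-dose screen (10^-5 M) run by the developmental therapeutics program protocol. Results are given as growth percent of treated cells relative to untreated control cells for each line.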

[2] = test system: 786-0; experiment: Antiproliferative activity against human 786-0 cells assessed as cell growth at 10 uM; type: functional; details: read-out: Activity; outline: as §1
[3] = test system: SR; experiment: Antiproliferative activity against human SR cells assessed as cell growth at 10 uM; type: functional; details: read-out: Activity
Outline: (§2)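 NCI 60 cell line panel, single dose (10^-5 M), run per the Developmental Therapeutics Program protocol (one dose mean graph). Each result is the growth percentage of treated cells relative to untreated control cells.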

[4] = Antiproliferative activity against human RPMI8266 cells assessed as cell growth at 10 uM; type: functional; details: read-out: Activity; outline: as §1
[5] = test system: SNB-19; experiment: Antiproliferative activity against human SNB19 cells assessed as cell growth at 10 uM; type: functional; details: read-out: Activity; outline: as §1
[6] = test system: K562; experiment: Antiproliferative activity against human K562 cells assessed as cell growth at 10 uM; type: functional; details: read-out: Activity; outline: as §1
[7] = Cytotoxicity against human H1299 cells at 1 uM after 48 hrs by MTT assay; type: functional; details: NCI-H1299, 48 h
Outline: (§3)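 H1299 non-small cell lung cancer cells were grown in RPMI 1640 with 10% FBS, penicillin and streptomycin at 37 °C under 5% CO2. About 2 × 10³ cells per well were seeded and left 24 h. Compounds were dissolved fresh in DMSO, diluted into complete medium and applied for 48 h. MTT was then added for 4 h at 37 °C, followed by lysis buffer (20% SDS, 50% DMF) for 16 h, and absorbance was read at 550 nm.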

[8] = test system: NCI-H322M; experiment: Antiproliferative activity against human NCI-H322M cells assessed as cell growth at 10 uM; type: functional; details: read-out: Activity; outline: as §1
[9] = Antiproliferative activity against human Hs 578T cells assessed as cell growth at 10 uM; type: functional; details: read-out: Activity; outline: as §1
[10] = test system: HOP-62; experiment: Antiproliferative activity against human HOP62 cells assessed as cell growth at 10 uM; type: functional; details: read-out: Activity; outline: as §1
[11] = test system: NCI-H23; experiment: Antiproliferative activity against human NCI-H23 cells assessed as cell growth at 10 uM; type: functional; details: read-out: Activity; outline: as §1
[12] = test system: NCI-H226; experiment: Antiproliferative activity against human NCI-H226 cells assessed as cell growth at 10 uM; type: functional; details: read-out: Activity; outline: as §1
[13] = test system: COLO 205; experiment: Antiproliferative activity against human COLO205 cells assessed as cell growth at 10 uM; type: functional; details: read-out: Activity; outline: as §1
[14] = test system: PC-3; experiment: Antiproliferative activity against human PC3 cells assessed as cell growth at 10 uM; type: functional; details: read-out: Activity; outline: as §1
[15] = test system: A549; experiment: Antiproliferative activity against human A549 cells assessed as cell growth at 10 uM; type: functional; details: read-out: Activity; outline: as §1
[16] = test system: DU-145; experiment: Antiproliferative activity against human DU145 cells assessed as cell growth at 10 uM; type: functional; details: read-out: Activity; outline: as §1
[17] = test system: NCI-H460; experiment: Antiproliferative activity against human NCI-H460 cells assessed as cell growth at 10 uM; type: functional; details: read-out: Activity; outline: as §1
[18] = test system: OVCAR-3; experiment: Antiproliferative activity against human OVCAR-3 cells assessed as cell growth at 10 uM; type: functional; details: read-out: Activity; outline: as §1
[19] = test system: A498; experiment: Antiproliferative activity against human A498 cells assessed as cell growth at 10 uM; type: functional; details: read-out: Activity; outline: as §1
[20] = test system: M14; experiment: Antiproliferative activity against human M14 cells assessed as cell growth at 10 uM; type: functional; details: read-out: Activity; outline: as §1
[21] = test system: TK-10; experiment: Antiproliferative activity against human TK10 cells assessed as cell growth at 10 uM; type: functional; details: read-out: Activity; outline: as §2
[22] = test system: HT-29; experiment: Antiproliferative activity against human HT-29 cells assessed as cell growth at 10 uM; type: functional; details: read-out: Activity; outline: as §1
[23] = test system: OVCAR-5; experiment: Antiproliferative activity against human OVCAR5 cells assessed as cell growth at 10 uM; type: functional; details: read-out: Activity; outline: as §1
[24] = test system: SN12C; experiment: Antiproliferative activity against human SN12C cells assessed as cell growth at 10 uM; type: functional; details: read-out: Activity; outline: as §1
[25] = test system: HOP-92; experiment: Antiproliferative activity against human HOP92 cells assessed as cell growth at 10 uM; type: functional; details: read-out: Activity; outline: as §1
[26] = target: Telomerase reverse transcriptase (Homo sapiens) (UniProt O14746); experiment: Inhibition of TERT in human H1299 cells assessed as residual transcriptional activity at 100 uM after 24 hrs by SEAP reporter gene assay; values are per cent of control
Chain of Telomerase reverse transcriptase (Homo sapiens) (O14746 whole entry): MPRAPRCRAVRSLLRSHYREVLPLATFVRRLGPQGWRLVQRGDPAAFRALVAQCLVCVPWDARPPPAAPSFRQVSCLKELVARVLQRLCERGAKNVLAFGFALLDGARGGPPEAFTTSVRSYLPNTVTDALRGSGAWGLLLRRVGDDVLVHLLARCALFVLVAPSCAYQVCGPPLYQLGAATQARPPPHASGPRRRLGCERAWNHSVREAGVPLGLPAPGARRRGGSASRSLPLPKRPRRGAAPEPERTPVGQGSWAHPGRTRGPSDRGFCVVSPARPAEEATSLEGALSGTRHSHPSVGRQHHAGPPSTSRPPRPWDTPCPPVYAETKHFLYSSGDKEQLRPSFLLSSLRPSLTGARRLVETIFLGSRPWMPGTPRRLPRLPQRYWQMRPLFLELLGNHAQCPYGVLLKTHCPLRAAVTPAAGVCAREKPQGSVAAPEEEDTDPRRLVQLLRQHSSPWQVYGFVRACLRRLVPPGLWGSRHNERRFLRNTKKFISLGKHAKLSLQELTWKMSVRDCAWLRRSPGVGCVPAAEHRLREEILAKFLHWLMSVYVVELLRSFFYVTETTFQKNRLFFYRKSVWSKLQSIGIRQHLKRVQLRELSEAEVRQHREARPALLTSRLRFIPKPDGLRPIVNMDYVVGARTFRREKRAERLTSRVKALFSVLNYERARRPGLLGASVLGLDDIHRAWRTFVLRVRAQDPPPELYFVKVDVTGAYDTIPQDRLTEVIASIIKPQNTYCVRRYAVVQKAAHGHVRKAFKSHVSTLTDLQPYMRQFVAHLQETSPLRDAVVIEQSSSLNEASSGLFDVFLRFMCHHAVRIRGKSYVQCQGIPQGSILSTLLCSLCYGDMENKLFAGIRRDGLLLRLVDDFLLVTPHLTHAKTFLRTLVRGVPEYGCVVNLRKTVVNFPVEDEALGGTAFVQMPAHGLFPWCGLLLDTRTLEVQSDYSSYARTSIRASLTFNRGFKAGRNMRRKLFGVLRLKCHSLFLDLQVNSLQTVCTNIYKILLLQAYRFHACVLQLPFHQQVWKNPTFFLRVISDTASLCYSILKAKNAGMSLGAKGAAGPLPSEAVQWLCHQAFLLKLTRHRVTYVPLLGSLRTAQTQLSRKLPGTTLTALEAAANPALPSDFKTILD

[27] = test system: HL-60(TB); experiment: Antiproliferative activity against human HL-60(TB) cells assessed as cell growth at 10 uM; type: functional; details: read-out: Activity
Outline: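 NCI Developmental Therapeutics Program 60-cell-line one-dose screen at 10^-5 M. Readout is growth percentage of treated cells relative to untreated control cells.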

[28] = test system: SK-MEL-2; experiment: Antiproliferative activity against human SK-MEL-2 cells assessed as cell growth at 10 uM; type: functional; details: read-out: Activity; outline: as §1
[29] = test system: OVCAR-8; experiment: Antiproliferative activity against human OVCAR8 cells assessed as cell growth at 10 uM; type: functional; details: read-out: Activity; outline: as §1
[30] = test system: HCC 2998; experiment: Antiproliferative activity against human HCC2998 cells assessed as cell growth at 10 uM; type: functional; details: read-out: Activity; outline: as §1
[31] = test system: SK-OV-3; experiment: Antiproliferative activity against human SKOV3 cells assessed as cell growth at 10 uM; type: functional; details: read-out: Activity; outline: as §1
[32] = test system: NCI/ADR-RES; experiment: Antiproliferative activity against human NCI/ADR-RES cells assessed as cell growth at 10 uM; type: functional; details: read-out: Activity; outline: as §1
[33] = target: Telomerase reverse transcriptase (Homo sapiens) (UniProt O14746); experiment: Inhibition of TERT in human H1299 cells assessed as residual transcriptional activity at 1 uM after 24 hrs by SEAP reporter gene assay; values are per cent of control
[34] = test system: MCF7; experiment: Antiproliferative activity against human MCF7 cells assessed as cell growth at 10 uM; type: functional; details: read-out: Activity; outline: as §1
[35] = test system: CCRF-CEM; experiment: Antiproliferative activity against human CCRF-CEM cells assessed as cell growth at 10 uM; type: functional; details: read-out: Activity; outline: as §1
[36] = test system: Malme-3M; experiment: Antiproliferative activity against human MALME-3M cells assessed as cell growth at 10 uM; type: functional; details: read-out: Activity; outline: as §1
[37] = test system: U-251; experiment: Antiproliferative activity against human U251 cells assessed as cell growth at 10 uM; type: functional; details: read-out: Activity; outline: as §2
[38] = test system: SK-MEL-5; experiment: Antiproliferative activity against human SK-MEL-5 cells assessed as cell growth at 10 uM; type: functional; details: read-out: Activity; outline: as §1
[39] = test system: SF-295; experiment: Antiproliferative activity against human SF295 cells assessed as cell growth at 10 uM; type: functional; details: read-out: Activity; outline: as §1
[40] = test system: SK-MEL-28; experiment: Antiproliferative activity against human SK-MEL-28 cells assessed as cell growth at 10 uM; type: functional; details: read-out: Activity; outline: as §1
[41] = Cytotoxicity against human H1299 cells at 100 uM after 48 hrs by MTT assay; type: functional; details: NCI-H1299, 48 h; outline: as §3
[42] = target: Telomerase reverse transcriptase (Homo sapiens) (UniProt O14746); experiment: Inhibition of telomerase in human H1299 cells up to 100 uM by TRAP assay; type: cell-based
Outline: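 PCR-based telomeric repeat amplification protocol (TRAP). The telomerase source was total lysate of H1299 lung cancer cells, with protein measured against BSA standards. Controls were extract without inhibitor and RNase A-treated extract.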

[43] = test system: T47D; experiment: Antiproliferative activity against human T47D cells assessed as cell growth at 10 uM; type: functional; details: read-out: Activity; outline: as §2
[44] = Cytotoxicity against human H1299 cells at 10 uM after 48 hrs by MTT assay; type: functional; details: NCI-H1299, 48 h; outline: as §3

SMILES: COc1cc(-c2nc3ccc4c(c3[nH]2)C(=O)c2ccccc2C4=O)ccc1O
- growth at 10 µM [1]: 89.1%
- growth at 10 µM [2]: 109%
- growth at 10 µM [3]: 73.9%
- growth at 10 µM [4]: 81%
- growth at 10 µM [5]: 97.4%
- growth at 10 µM [6]: 95.5%
- viability at 1 µM [7]: 71%
- growth at 10 µM [8]: 107%
- growth at 10 µM [9]: 167%
- growth at 10 µM [10]: 116%
- growth at 10 µM [11]: 103%
- growth at 10 µM [12]: 100%
- growth at 10 µM [13]: 101%
- growth at 10 µM [14]: 88.1%
- growth at 10 µM [15]: 97.9%
- growth at 10 µM [16]: 88.1%
- growth at 10 µM [17]: 90.1%
- growth at 10 µM [18]: 125%
- growth at 10 µM [19]: 122%
- growth at 10 µM [20]: 114%
- growth at 10 µM [21]: 174%
- growth at 10 µM [22]: 101%
- growth at 10 µM [23]: 97.1%
- growth at 10 µM [24]: 102%
- growth at 10 µM [25]: 120%
- residual activity [26]: 8%
- growth at 10 µM [27]: 123%
- growth at 10 µM [28]: 82.2%
- growth at 10 µM [29]: 93.4%
- growth at 10 µM [30]: 103%
- growth at 10 µM [31]: 113%
- growth at 10 µM [32]: 103%
- residual activity [33]: 85%
- growth at 10 µM [34]: 57.5%
- growth at 10 µM [35]: 94.7%
- growth at 10 µM [36]: 107%
- growth at 10 µM [37]: 103%
- growth at 10 µM [38]: 88.1%
- growth at 10 µM [39]: 127%
- growth at 10 µM [40]: 132%
- viability at 100 µM [41]: 38%
- inhibition [42]: inactive
- growth at 10 µM [43]: 83.9%
- viability at 10 µM [44]: 70%
